Test results: ChEMBL document CHEMBL2169867, “Novel β-amino acid derivatives as inhibitors of cathepsin A” (J Med Chem, 2012)
The source made the active and inactive calls. No cut-off for these calls is given here.

Columns and labels:
[1] = AUC (0 to infinity) in Sprague-Dawley rat heart at 10 mg/kg, po; format: ADME, organism-based; design: time infinity, dose 10 mg/kg, route oral
How it was run: (§1)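 Male Sprague-Dawley rats; single oral 10 mg/kg in glycofurol 75 (19%)/Cremophor RH40 (6%)/water (75%). Plasma and heart sampled at eight time points over 24 h, three animals per time point, nonserial design. Heart homogenized with water (2 g per 1 g tissue). Concentrations measured by LC-MS/MS with a structurally related internal standard; AUC(0-inf) taken from plasma concentration-time curves.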

[2] = Cmax in Sprague-Dawley rat heart at 10 mg/kg, po; format: ADME, organism-based; design: dose 10 mg/kg, route oral; how it was run: as §1
Mus musculus [3] = assay: Cardioprotective activity against angiotensin 2-induced cardiac hypertrophy in B6.129P2-ApoE/J mouse assessed as left ventricular relaxation time at 100 mg/kg, po administered QD after 4 weeks (reference value: 8.73 0.41 ms); format: functional, Heart left ventricle
[4] = Cmax in Sprague-Dawley rat plasma at 10 mg/kg, po; format: ADME, organism-based; design: dose 10 mg/kg, route oral; how it was run: as §1
Rattus norvegicus [5] = assay: Antihypertensive activity in Wistar rat assessed as bradykinin-dependent diuresis at 10 mg/kg, iv administered as bolus measured as urine flow rate in presence of HOE140 (reference value: 11.6 uL/min); format: functional
How it was run: (§2)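 Anesthetized male Wistar rats prepared with urethane, carotid/jugular cannulae, continuous albumin-saline infusion and ureteral urine collection. Compound given as iv bolus at 10 mg/kg, alone or with HOE140 0.5 mg/kg iv. Urine volume measured over five successive 20 min periods; two-way ANOVA with Bonferroni post-tests, p < 0.05.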

Neprilysin = Neprilysin (Homo sapiens, UniProt P08473); assay: Inhibition of human recombinant NEP using Mca-RPPGFSAFK(Dnp)-OH as substrate incubated for 15 mins prior to substrate addition measured after 20 to 30 mins by fluorimetric analysis
How it was run: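 Recombinant human NEP and inhibitor preincubated 15 min at room temperature in reaction buffer, then substrate added. Fluorescence read after 20-30 min at room temperature. % inhibition and IC50 calculated against internal high and low controls.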

Mus musculus [6] = assay: Cardioprotective activity against angiotensin 2-induced cardiac hypertrophy in B6.129P2-ApoE/J mouse assessed as heart rate at 100 mg/kg, po administered QD after 4 weeks (reference value: 403.23 7.98 bpm); format: functional
[7] = AUC (0 to infinity) in Sprague-Dawley rat plasma at 10 mg/kg, po; format: ADME, organism-based; design: time infinity, dose 10 mg/kg, route oral; how it was run: as §1
Mus musculus [8] = assay: Toxicity in B6.129P2-ApoE/J mouse assessed as body weight at 100 mg/kg, po administered QD after 4 weeks (reference value: 30.48 0.52 g); format: organism-based; design: dose 100 mg/kg, route oral; details: in vivo, 672 h
Rattus norvegicus [9] = assay: Antihypertensive activity in Wistar rat assessed as increase in bradykinin level in urine at 30 mg/kg, po relative to vehicle-treated control; format: functional
How it was run: (§3)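 Male Wistar rats dosed po at 30 mg kg⁻¹ day⁻¹. Urine collected over 6 h before and after treatment. Bradykinin measured by commercial RIA; creatinine excretion also determined. Mean ± SEM, n = 9-10; paired t test.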

Mus musculus [10] = assay: Cardioprotective activity against angiotensin 2-induced cardiac hypertrophy in B6.129P2-ApoE/J mouse assessed as mean arterial pressure at 100 mg/kg, po administered QD after 4 weeks (reference value: 99.03 6.82 mmHg); format: functional, Heart
Mus musculus [11] = assay: Cardioprotective activity against angiotensin 2-induced cardiac hypertrophy in B6.129P2-ApoE/J mouse assessed as left ventricular end systolic pressure at 100 mg/kg, po administered QD after 4 weeks (reference value: 139.36 9.79 mmHg); format: functional, Heart left ventricle
CYP3A4 = CYP3A4 (Homo sapiens, UniProt P08684); assay: Induction of CYP3A4 relative to control; format: ADME; details: human
Rattus norvegicus [12] = assay: Antihypertensive activity in Wistar rat assessed as bradykinin-dependent diuresis at 1 mg/kg, iv administered as bolus measured as urine flow rate (reference value: 11.6 uL/min); format: functional
[13] = molecular target: T1, Lysosomal protective protein (Homo sapiens, UniProt P10619); assay: Inhibition of human recombinant Myc-His10-tagged cathepsin A expressed in baculovirus infected Sf9 cells using BodipyFL labeled bradykinin as substrate incubated for 15 mins prior to substrate addition measured after 15 mins by fluorimetric analysis
T1 sequence (P10619 whole entry): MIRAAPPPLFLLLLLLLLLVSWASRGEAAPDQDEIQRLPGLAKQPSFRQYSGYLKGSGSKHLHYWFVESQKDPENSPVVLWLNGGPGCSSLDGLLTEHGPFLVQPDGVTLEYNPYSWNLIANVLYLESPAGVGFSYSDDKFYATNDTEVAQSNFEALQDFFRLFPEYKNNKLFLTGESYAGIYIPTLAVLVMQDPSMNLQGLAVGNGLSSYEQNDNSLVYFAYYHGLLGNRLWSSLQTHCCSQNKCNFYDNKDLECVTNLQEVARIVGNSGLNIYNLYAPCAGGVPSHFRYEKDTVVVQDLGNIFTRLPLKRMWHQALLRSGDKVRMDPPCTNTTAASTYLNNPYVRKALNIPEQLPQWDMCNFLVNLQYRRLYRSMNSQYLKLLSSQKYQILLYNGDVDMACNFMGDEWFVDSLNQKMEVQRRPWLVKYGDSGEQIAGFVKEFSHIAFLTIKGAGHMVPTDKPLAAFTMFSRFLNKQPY

Rattus norvegicus [14] = assay: Cardioprotective activity against ventricular ischemia/reperfusion in Wistar rat assessed as duration of burst-pacing-induced atrial fibrillation at 30 mg/kg, po administered QD after 3 months (reference value: 25.00 18.09 s); format: functional, Cardiac atrium
[15] = molecular target: Cathepsin A (Homo sapiens); assay: Inhibition of cathepsin A
Rattus norvegicus [16] = assay: Effect on glomerular filtration rate in Wistar rat assessed as change in creatinine excretion at 30 mg/kg, po relative to vehicle-treated control; format: functional, organism-based; design: dose 30 mg/kg; how it was run: as §3
Mus musculus [17] = assay: Cardioprotective activity against angiotensin 2-induced cardiac hypertrophy in B6.129P2-ApoE/J mouse assessed as left ventricular end diastolic pressure at 100 mg/kg, po administered QD after 4 weeks (reference value: 15.49 1.95 mmHg); format: functional, Heart left ventricle
Mus musculus [18] = assay: Ratio of left ventricular wet weight to body weight in B6.129P2-ApoE/J mouse at 100 mg/kg, po administered QD after 4 weeks (reference value: 5.99 0.28 mg/g); format: functional
Rattus norvegicus [19] = assay: Antihypertensive activity in Wistar rat assessed as bradykinin-dependent diuresis at 10 mg/kg, iv administered as bolus measured as urine flow rate (reference value: 11.6 uL/min); format: functional; how it was run: as §2
Mus musculus [20] = assay: Cardioprotective activity against angiotensin 2-induced cardiac hypertrophy in B6.129P2-ApoE/J mouse assessed as left ventricular wet weight at 100 mg/kg, po administered QD after 4 weeks (reference value: 182.03 […]); format: functional, Heart left ventricle
Mus musculus [21] = assay: Cardioprotective activity against angiotensin 2-induced cardiac hypertrophy in B6.129P2-ApoE/J mouse assessed as ejection fraction at 100 mg/kg, po administered QD after 4 weeks (reference value: 51.14 2.49 %); format: functional, Heart
[22] = Lipophilicity, log D of the compound; format: physicochemical; details: octanol/water
[23] = Solubility of the compound; format: physicochemical
[24] = molecular target: Voltage-gated inwardly rectifying potassium channel KCNH2 (Homo sapiens, UniProt Q12809); assay: Inhibition of human ERG
[25] = Oral bioavailability in Sprague-Dawley rat at 10 mg/kg; format: ADME, organism-based; details: in vivo
[26] = Drug metabolism in rat liver microsomes; format: ADME, Microsome; details: read-out: Drug metabolism
[27] = Genotoxicity in micronucleus
[28] = Drug metabolism in human liver microsomes; format: ADME, Microsome; details: read-out: Drug metabolism
Salmonella typhimurium = assay: Genotoxicity against Salmonella typhimurium by AMES test; format: toxicity, organism-based; details: salmonella enterica subsp. enterica serovar typhimurium

Chain of CYP3A4 (P08684 whole entry): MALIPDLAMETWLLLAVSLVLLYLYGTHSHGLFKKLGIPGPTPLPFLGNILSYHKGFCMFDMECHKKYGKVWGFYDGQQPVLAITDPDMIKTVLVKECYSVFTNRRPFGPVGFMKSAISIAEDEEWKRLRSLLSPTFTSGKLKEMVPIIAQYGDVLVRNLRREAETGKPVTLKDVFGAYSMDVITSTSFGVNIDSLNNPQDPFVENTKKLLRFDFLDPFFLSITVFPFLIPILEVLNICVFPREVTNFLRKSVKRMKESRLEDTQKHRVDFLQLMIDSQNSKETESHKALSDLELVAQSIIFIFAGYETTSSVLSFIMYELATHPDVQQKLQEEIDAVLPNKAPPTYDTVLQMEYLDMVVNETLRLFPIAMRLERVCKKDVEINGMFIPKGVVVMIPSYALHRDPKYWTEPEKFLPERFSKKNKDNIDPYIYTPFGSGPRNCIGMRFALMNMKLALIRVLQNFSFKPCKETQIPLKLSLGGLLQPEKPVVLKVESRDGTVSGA
Chain of Neprilysin (P08473 whole entry): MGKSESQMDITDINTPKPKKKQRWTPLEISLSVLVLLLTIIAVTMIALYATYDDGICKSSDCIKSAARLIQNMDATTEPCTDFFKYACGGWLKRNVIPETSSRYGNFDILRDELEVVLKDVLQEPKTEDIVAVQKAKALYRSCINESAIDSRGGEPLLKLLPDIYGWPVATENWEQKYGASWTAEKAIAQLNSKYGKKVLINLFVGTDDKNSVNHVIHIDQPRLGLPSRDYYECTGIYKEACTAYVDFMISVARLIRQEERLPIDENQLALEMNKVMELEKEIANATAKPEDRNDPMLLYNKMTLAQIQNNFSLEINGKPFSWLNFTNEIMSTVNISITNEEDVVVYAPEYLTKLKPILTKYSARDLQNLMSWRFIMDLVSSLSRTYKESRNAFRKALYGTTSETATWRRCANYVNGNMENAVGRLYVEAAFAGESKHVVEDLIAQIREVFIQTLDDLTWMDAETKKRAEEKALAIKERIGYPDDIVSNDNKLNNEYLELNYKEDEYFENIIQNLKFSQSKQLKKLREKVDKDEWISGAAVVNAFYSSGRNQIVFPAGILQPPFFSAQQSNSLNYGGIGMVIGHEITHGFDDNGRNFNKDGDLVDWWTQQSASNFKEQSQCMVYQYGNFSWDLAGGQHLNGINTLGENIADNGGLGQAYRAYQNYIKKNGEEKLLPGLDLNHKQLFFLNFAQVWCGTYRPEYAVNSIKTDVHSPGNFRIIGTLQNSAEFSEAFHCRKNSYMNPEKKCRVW
Chain of Voltage-gated inwardly rectifying potassium channel KCNH2 (Q12809 whole entry): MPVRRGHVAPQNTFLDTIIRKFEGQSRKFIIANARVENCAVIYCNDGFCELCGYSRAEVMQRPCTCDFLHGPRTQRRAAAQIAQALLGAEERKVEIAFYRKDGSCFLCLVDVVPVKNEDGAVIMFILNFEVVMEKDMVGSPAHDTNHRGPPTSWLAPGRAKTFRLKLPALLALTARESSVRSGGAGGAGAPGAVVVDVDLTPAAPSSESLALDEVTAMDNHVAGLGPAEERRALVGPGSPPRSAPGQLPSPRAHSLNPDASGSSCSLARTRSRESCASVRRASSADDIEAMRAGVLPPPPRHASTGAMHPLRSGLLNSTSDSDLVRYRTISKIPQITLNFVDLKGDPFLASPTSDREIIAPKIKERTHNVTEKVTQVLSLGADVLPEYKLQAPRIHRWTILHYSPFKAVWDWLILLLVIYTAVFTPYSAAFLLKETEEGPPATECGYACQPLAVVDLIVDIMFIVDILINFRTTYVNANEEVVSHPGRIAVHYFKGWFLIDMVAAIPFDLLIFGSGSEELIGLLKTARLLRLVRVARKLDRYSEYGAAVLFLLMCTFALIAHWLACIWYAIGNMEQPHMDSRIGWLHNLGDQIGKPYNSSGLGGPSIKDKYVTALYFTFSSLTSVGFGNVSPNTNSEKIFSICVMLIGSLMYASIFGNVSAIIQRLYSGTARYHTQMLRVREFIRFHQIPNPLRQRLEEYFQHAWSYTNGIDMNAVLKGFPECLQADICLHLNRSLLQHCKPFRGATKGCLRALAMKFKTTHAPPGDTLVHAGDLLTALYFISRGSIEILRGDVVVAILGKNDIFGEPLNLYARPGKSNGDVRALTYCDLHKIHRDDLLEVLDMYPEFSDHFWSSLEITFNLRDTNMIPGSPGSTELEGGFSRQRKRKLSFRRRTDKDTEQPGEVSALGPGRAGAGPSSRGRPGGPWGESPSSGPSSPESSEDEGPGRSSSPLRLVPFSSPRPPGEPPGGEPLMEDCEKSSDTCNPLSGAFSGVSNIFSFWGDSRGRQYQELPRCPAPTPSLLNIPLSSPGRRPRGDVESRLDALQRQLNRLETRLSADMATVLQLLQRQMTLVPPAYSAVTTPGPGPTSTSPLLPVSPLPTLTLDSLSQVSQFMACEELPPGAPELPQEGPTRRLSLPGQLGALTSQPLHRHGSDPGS

Question: What does the source list for `COc1cc(C(=O)N[C@@H](CC(=O)O)c2ccccc2C)nn1-c1ccccc1F`?
Answer: AUC(0-inf) [1]: 16000 ng·h/mL; Cmax [2]: 3720 ng/mL; Time (Mus musculus [3]): 7.05 ms; Cmax [4]: 22200 ng/mL; Activity (Rattus norvegicus [5]): 15.3 µL/min; IC50 (Neprilysin): 1900 nM; Activity (Mus musculus [6]): 407.11 bpm; AUC(0-inf) [7]: 130000 ng·h/mL; Activity (Mus musculus [8]): 29.63 g; fold change (FC) (Rattus norvegicus [9]): 2; Activity (Mus musculus [10]): 95.88 mmHg; Activity (Mus musculus [11]): 129.95 mmHg; Emax (CYP3A4): 9%; Activity (Rattus norvegicus [12]): 14.3 µL/min; IC50 [13]: 26 nM; Time (Rattus norvegicus [14]): 0.69 s; IC50 [15]: 26 nM; Activity (Rattus norvegicus [16]): inactive; Activity (Mus musculus [17]): 8.32 mmHg; Ratio (Mus musculus [18]): 4.84 mg/g; Activity (Rattus norvegicus [19]): 18.3 µL/min; Activity (Mus musculus [20]): 142.69 mg; Activity (Mus musculus [21]): 57.89%

Question: Which results are given for `Cc1ccccc1[C@H](CC(=O)O)NC(=O)c1cc(=O)n(-c2ccccc2F)[nH]1`?
Answer: logD [22]: -0.16; solubility [23]: > 180 µg/mL; IC50 [24]: > 10000 nM; inhibition (Neprilysin): Active; bioavailability [25]: < 5%; metabolised [26]: 10%; Emax (CYP3A4): 0%; Activity [27]: Non-toxic; metabolised [28]: 10%; Activity (Salmonella typhimurium): Non-toxic
